Source: PubChem (several laboratories)
Compounds with a hit are over-represented: about 2% of the library has one in this group of screens.
GAA850 FXN act = activators of GAA850 frataxin (FXN) promoter; HEK293 lucGAA850 FXN promoter luciferase reporter, 24 h; percent of 10 µM SAHA response; activation, % at 6 µM; 0.56% of 360,000 active; AID 540364;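 active means activation above the average of all compounds screened plus 3 SD, cutoff fixed separately per campaign, cut at about 7.5% in these data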;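 further: 0% = DMSO wells and 100% = 10 µM SAHA wells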
CCR6 antagonist = blocks CCL20-driven beta-arrestin recruitment at human CCR6; P51684; CHO-K1 CCR6 PathHunter beta-arrestin, luminescence, CCL20-stimulated; inhibition, % at 20 µM; 0.49% of 340,000 active;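 active means compounds whose inhibition of the agonist-driven luminescence signal at 20 µM reaches about 50%, limit read from the data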;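 further: cells stimulated with CCL20 at 14 nM final; plate controls were DMSO with CCL20 for no effect and DMSO without agonist for full effect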
APJ antagonist = APJ receptor antagonism; CHO-K1 APJ beta-arrestin complementation, luminescence; inhibition, % at 20 µM; 0.32% of 330,000 active; AID 2521;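 active means inhibition above about 40% at 20 µM, limit read from the data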;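 further: cells challenged with 10 nM apelin-13 agonist together with compound; plate controls were apelin-13 plus DMSO wells for no effect and DMSO wells lacking apelin-13 for full effect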
Target sequence (P35414 whole entry, looked up): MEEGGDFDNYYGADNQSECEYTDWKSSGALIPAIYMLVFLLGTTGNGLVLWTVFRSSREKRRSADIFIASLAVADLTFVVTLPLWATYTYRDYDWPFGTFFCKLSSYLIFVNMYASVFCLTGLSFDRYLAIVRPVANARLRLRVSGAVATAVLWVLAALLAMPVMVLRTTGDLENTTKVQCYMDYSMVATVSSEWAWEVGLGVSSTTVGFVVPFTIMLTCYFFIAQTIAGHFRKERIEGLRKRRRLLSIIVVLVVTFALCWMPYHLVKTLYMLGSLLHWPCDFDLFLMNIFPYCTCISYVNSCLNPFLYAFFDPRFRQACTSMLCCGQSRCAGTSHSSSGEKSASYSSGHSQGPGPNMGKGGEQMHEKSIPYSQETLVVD
APJ agonist = activates the human apelin receptor APJ; P35414; CHO-K1 APJ PathHunter beta-arrestin, luminescence; 0% DMSO wells, 100% apelin; activation, % at 20 µM; 0.11% of 330,000 active;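 active means activation more than six SD over the plate average, tested at 20 µM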;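 further: 0% = DMSO alone and 100% = apelin-13 at 10 nM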
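Incubation: overnight seeding, 90 min compound at 25 °C, 1 h detection; test system: PathHunter CHO-K1 APJ (AGTRL-1) beta-arrestin reporter cells; amount: 1000 cells/well; doses: one dose, 20 µM compound, 1% DMSO; measured by: beta-gal luminescence; measure: agonist-driven arrestin binding to APJ; benchmarks: negative DMSO alone, positive Apelin-13 at 10 nM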
CXCR6 block = inhibitors of human CXCR6 receptor | O00574 | CHO-K1 PathHunter CXCR6 beta-arrestin, luminescence | inhibition, % at 20 µM | 0.36% of 360,000 active; in the data active means inhibition above about 34%, passing the limit was not always enough;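 further: antagonist mode with CXCL16 agonist at 10 nM final; 0% = 10 nM CXCL16 with DMSO and 100% = unstimulated wells without agonist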
Target sequence (O00574 whole entry, looked up): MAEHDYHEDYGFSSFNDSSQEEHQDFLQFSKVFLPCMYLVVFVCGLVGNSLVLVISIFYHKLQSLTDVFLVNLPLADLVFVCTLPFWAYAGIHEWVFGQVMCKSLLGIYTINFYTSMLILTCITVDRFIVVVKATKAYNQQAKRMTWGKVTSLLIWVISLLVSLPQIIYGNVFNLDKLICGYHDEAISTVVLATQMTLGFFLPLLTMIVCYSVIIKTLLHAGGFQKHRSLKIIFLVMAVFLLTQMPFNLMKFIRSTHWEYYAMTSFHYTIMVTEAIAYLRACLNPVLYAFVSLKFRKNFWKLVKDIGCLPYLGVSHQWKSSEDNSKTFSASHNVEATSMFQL
EBI2 block = antagonists of human EBI2 receptor; AID 651636; 0.81% of 360,000 active; EBI2 beta-arrestin recruitment, luminescence, 7a,25-OHC stimulated; inhibition, % at 5 µM; P32249; in the data active means inhibition above about 38%;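 further: enzyme fragment complementation signal reports receptor beta-arrestin coupling in cells; 0% = agonist plus DMSO wells and 100% = wells without agonist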
EBI2 conf = confirmation of human EBI2 receptor antagonists | shares compounds with EBI2 block | EBI2 beta-arrestin luminescence, 7a,25-OHC antagonism | inhibition, % at 5 µM | 29% of 2,400 active;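 active means inhibition of at least 50%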
EBI2 agonist = activates EBI2, counter-screen for EBI2 antagonists; 2,400 tested, under 10 active; EBI2-expressing cells, agonist mode, luminescence, 60 min; 0% vehicle, 100% 7α,25-dihydroxycholesterol control; activation, % at 5 µM; shares compounds with EBI2 block;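 active means activation of at least 50%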
bGal cs = beta-galactosidase inhibition counter-screen. purified beta-galactosidase, luminescent Galacton Star, 15 min. 1% of 2,400 active. shares compounds with EBI2 block. inhibition, % at 5 µM;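 active means replicate-average signal at least 3 plate SD below neutral wells, shown as high inhibition, flagging enzyme-inhibiting false positives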;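 further: 0% = DMSO wells with enzyme and 100% = wells lacking enzyme; higher means stronger loss of beta-gal luminescence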
Starred values were filed as active, the others as inactive; / = no result shown; ! = a repeat was not active.

SMILES | GAA850 FXN act | CCR6 antagonist | APJ antagonist | APJ agonist | CXCR6 block | EBI2 block | EBI2 conf | EBI2 agonist | bGal cs
COc1ccc(/C=C2\CCC(C3CCCC3)C2=O)cc1 (centres undefined) | 5 | 2 | 15 | -4 | -9 | -1 | / | / | /
O=S(=O)(/C=C/c1ccccc1)N1CCN(c2ccccc2)CC1 | 2 | 5 | -22 | 0 | 1 | -1 | / | / | /
CCNC(=O)NC(=O)C(C)OC(=O)c1oc2ccccc2c1CSC1CCCCC1 (centres undefined) | -2 | 13 | 6 | -4 | -3 | 44* | 35 | 0 | 2
CCOc1ccc(/C=C2\SC(=S)N(Nc3ccccc3)C2=O)cc1OC | 3 | 0 | 0 | -2 | 5 | 6 | / | / | /
COc1c(C)cc(C(O)c2ncc(-c3ccc(C(F)(F)F)cc3)[nH]2)cc1C (centres undefined) | 1 | / | / | / | -7 | 9 | / | / | /
O=C(NCc1ccc(Cl)cc1)C1CCC(CNS(=O)(=O)c2ccccc2)CC1 (centres undefined) | 2 | 14 | 4 | -1 | -6 | 59* | 10 | 0 | 4
CCS(=O)(=O)Nc1cccc(-c2nc3cccnc3s2)c1 | 0 | -2 | -24 | -6 | -11 | -1 | / | / | /
CN(c1ccccc1)S(=O)(=O)c1cccc(NC(=O)c2ccc(Cl)c([N+](=O)[O-])c2)c1 | 0 | 6 | 7 | 7 | -3 | 46* | 65* | 1 | 5
COc1cccc(C(=O)N2CCN(C(=O)c3ccc(-c4ccccc4)cc3)CC2)c1OC | 0 | 4 | 13 | -1 | 3 | 78* | 48 | 1 | 10
CCC/C=N/Nc1nc2ccccc2s1 | 2 | -3 | -5 | -3 | 3 | -15 | / | / | /
CC(C)(C)c1ccc(Nc2n[nH]c3ccccc23)cc1 | / | / | / | / | -8 | 14 | / | / | /
Cc1ccc(NC(=O)c2ccc3c(c2)C(=O)N(CC2CCCO2)C3=O)cc1C (centres undefined) | 3 | 19 | 3 | -3 | 6 | 74* | 52* | 2 | -4
CCOC(=O)C1=CCC(c2cc3ccccc3[nH]2)NC1 (centres undefined) | / | / | / | / | / | -3 | / | / | /
CCOc1ccc(-c2nnc(SCC(=O)N3CCNC3=O)o2)cc1 | 2 | -4 | -10 | -4 | -1 | 0 | / | / | /
CN(C)S(=O)(=O)c1ccc(C(=O)NCCSc2ccc(Br)cc2)cc1 | -1 | 22 | 12 | -2 | 6 | 65* | 47 | 1 | 2
COc1ccc(/C=C2\SC(=Nc3ccccc3OC)NC2=O)cc1 | -4 | 10 | 10 | -5 | 9 | 1 | / | / | /
COc1ccc(/C=C/C(=O)N2CCC(c3ccccc3)C2)cc1 (centres undefined) | 4 | 8 | -9 | -2 | 1 | 70* | 55* | 0 | -13
NS(=O)(=O)c1ccc(N/N=C/c2cn(-c3ccccc3)nc2-c2cccs2)c([N+](=O)[O-])c1 | 4 | 27 | 4 | 1 | 25 | 21 | / | / | /
CC(C)Cn1c(N2CCN(CC(=O)Nc3ccc(Cl)cc3)CC2)nc2ccccc21 | 0 | 19 | -8 | 0 | 6 | 74* | 40 | 2 | 4
CCCCCCCCN1C(=O)[C@H](CC(=O)N2CCCC2)C[C@@]2(C(=O)OC)CCCCC=C12 | / | / | / | / | 0 | 7 | / | / | /
O=C(/C=C/c1ccc(F)cc1)N1CCN(Cc2ccccc2)CC1 | 2 | 1 | -7 | 0 | -11 | 93* | 80* | 2 | 0
CCOC(=O)c1ccc(N=c2sc(C(=O)OC)cc(=O)n2CCCN2CCOCC2)cc1 | 1 | 10 | 14 | -4 | 10 | 68* | 67*! | 0 | -12
CCc1ccc(N2CC(C(=O)Nc3ccc(S(=O)(=O)NCC4CCCO4)cc3)CC2=O)cc1 (centres undefined) | -2 | 0 | 7 | -2 | 5 | 60* | 64* | -2 | -17
Cc1ccccc1CSc1nsc(N)n1 | 4 | 15 | 21 | -1 | -2 | 3 | / | / | /
O=C(Cc1ccccc1)Nc1ccccc1N1CCN(c2ccccc2)CC1 | -1 | 30 | 19 | 2 | 24 | 41* | 10 | 0 | 7
SMILES | GAA850 FXN act | CCR6 antagonist | APJ antagonist | APJ agonist | CXCR6 block | EBI2 block | EBI2 conf | EBI2 agonist | bGal cs
CC1(C(=O)O)CCN1C(=O)c1ccccc1F (centres undefined) | -2 | / | / | / | -8 | 0 | / | / | /
CC(c1ccccc1)N(C)C(=O)CSc1nnc(C2CC2)n1C1CC1 (centres undefined) | 0 | 2 | -7 | 3 | 8 | -7 | / | / | /
O=C(CNC(=O)c1ccco1)OCc1ccccc1F | 0 | 10 | 7 | -3 | 2 | 6 | / | / | /
Clc1ccc(Nc2ccc(NCc3ccccc3)nn2)cc1 | 1 | 0 | -2 | -1 | -4 | 63* | 45 | -1 | -8
CC1Oc2ccc(C#N)cc2N(Cc2ccccc2OC(F)(F)F)C1=O (centres undefined) | 0 | / | / | / | 8 | 9 | / | / | /
O=C(O)C1c2ccccc2Cc2ccccc21 | 1 | / | / | / | -5 | -15 | / | / | /
OC(c1ccc(F)c(F)c1)c1ncc(-c2cccc(F)c2)[nH]1 (centres undefined) | 0 | / | / | / | -3 | 4 | / | / | /
O=C(Nc1ccc(F)c(Cl)c1)c1csc(COCCO)n1 | 3 | / | / | / | -2 | -8 | / | / | /
O=C(c1cc2ccccc2o1)N1CCN(S(=O)(=O)c2cccs2)CC1 | 0 | -7 | -13 | 0 | -6 | 59* | 53* | 1 | 0
COc1cc(/C=C2\SC(=S)N(NS(=O)(=O)c3ccc(C)cc3)C2=O)cc(OC)c1OC | 1 | 21 | 4 | -3 | -1 | 0 | / | / | /
COC(=O)[C@@H](NC(=O)N1CCN(c2cccc(C(F)(F)F)c2)CC1)C(C)C | -1 | 1 | 16 | -3 | 14 | 12 | / | / | /
CCC(C)Sc1ccc(-c2nc3ccc(Cl)cn3c2NCc2ccccc2)cc1 (centres undefined) | 1 | 9 | -1 | 1 | -3 | 44* | 28 | -2 | -14
CCOc1ccc(OCC(=O)N2CCC3(CC2)CC(=O)c2ccccc2O3)cc1 | 4 | 13 | -47 | -1 | -1 | 84* | 52* | 0 | -17
Cc1cccc(-n2ncc3c2CCCC3NC(=O)C2=CC(=O)CC(C)(C)O2)c1C (centres undefined) | 0 | 1 | 5 | 4 | 7 | 16 | / | / | /
CC(C)Cc1nc2sc3c(NCc4ccco4)ncnc3c2c2c1COC(C)(C)C2 | 4 | -5 | -9 | -4 | 3 | 47* | 42 | 0 | 4
